Series [1] concerns Rattus norvegicus. The experiment in a line: Antiallergic activity in Sprague-Dawley CD rat assessed as inhibition of passive anaphylaxis-induced hind paw edema at 30 mg/kg, ip relative to control. The format is functional. The conditions noted are these: route intraperitoneal. In short, it runs like this:
(§1)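 Passive anaphylaxis (reaginic antibody) induced in rat hind paw: serum with reaginic antibody injected into left hind paw; antigen given intravenously 24 h later. Paw volume measured by mercury displacement; activity read as inhibition of paw edema versus controls. Test compounds given ip or po. Inhibition of 35% or more considered significant by Student's t test (p < 0.05).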

Series [2] relates to Rattus norvegicus. The series is described as follows: Antiallergic activity in Sprague-Dawley CD rat assessed as inhibition of passive anaphylaxis-induced hind paw edema at 10 mg/kg, ip relative to control. The format is functional. The conditions noted are these: route intraperitoneal. In short, it runs like this:
as §1

Series [3] deals with Rattus norvegicus. The series is described as follows: Antiallergic activity in Sprague-Dawley CD rat assessed as inhibition of passive anaphylaxis-induced hind paw edema at 100 mg/kg, po relative to control. The format is functional. In a few lines: as §1
For series [4], the system named is Rattus norvegicus. The experiment in a line: Antiallergic activity in Sprague-Dawley CD rat assessed as inhibition of passive anaphylaxis-induced hind paw edema at 30 mg/kg, po relative to control. The format is functional. In a few lines: as §1
Series [5] concerns Rattus norvegicus. The series is described as follows: Antiallergic activity in Sprague-Dawley CD rat passive anaphylaxis model assessed as hind paw edema volume at 10 mg/kg, ip relative to control. The class given is functional. The settings on record: route intraperitoneal. In short, it runs like this:
as §1

The subject of series [6] is Rattus norvegicus. The experiment in a line: Antiallergic activity in Sprague-Dawley CD rat passive anaphylaxis model assessed as hind paw edema volume at 5 mg/kg, ip relative to control. The class given is functional. The settings on record: route intraperitoneal. In a few lines: as §1
The test system of series [7] is Rattus norvegicus. The series is described as follows: Antiallergic activity in Sprague-Dawley CD rat passive anaphylaxis model assessed as hind paw edema volume at 2 mg/kg, ip relative to control. The class given is functional. The settings on record: route intraperitoneal. In a few lines: as §1
Series [8] concerns Rattus norvegicus. The series is described as follows: Antiallergic activity in Sprague-Dawley CD rat passive anaphylaxis model assessed as hind paw edema volume at 30 mg/kg, po relative to control. The format is functional. In short, it runs like this:
as §1

The test system of series [9] is Rattus norvegicus. The series is described as follows: Antiallergic activity in Sprague-Dawley CD rat passive anaphylaxis model assessed as hind paw edema volume at 10 mg/kg, po relative to control. The class given is functional. In short, it runs like this:
as §1

Series [10] deals with Rattus norvegicus. The series is described as follows: Antiallergic activity in Sprague-Dawley CD rat passive anaphylaxis model assessed as hind paw edema volume at 3 mg/kg, po relative to control. The class given is functional. In a few lines: as §1
For series [11], the system named is Rattus norvegicus. The series is described as follows: Antiallergic activity in Sprague-Dawley CD rat assessed as inhibition of passive anaphylaxis-induced hind paw edema at 5 mg/kg, ip relative to control. The format is functional. The conditions noted are these: route intraperitoneal. In a few lines: as §1
In series [12] the test system is Rattus norvegicus. The series is described as follows: Antiallergic activity in Sprague-Dawley CD rat assessed as inhibition of passive anaphylaxis-induced hind paw edema at 2 mg/kg, ip relative to control. The settings on record: route intraperitoneal. The class given is functional. In short, it runs like this:
as §1

Series [13] relates to Rattus norvegicus. The experiment in a line: Antiallergic activity in Sprague-Dawley CD rat assessed as inhibition of passive anaphylaxis-induced hind paw edema at 10 mg/kg, po relative to control. The format is functional. In short, it runs like this: as §1
Series [14] deals with Rattus norvegicus. The experiment in a line: Antiallergic activity in Sprague-Dawley CD rat assessed as inhibition of passive anaphylaxis-induced hind paw edema at 3 mg/kg, po relative to control. The class given is functional. In a few lines: as §1
Series [15] in a line: Inhibition of beef heart PDE assessed as cyclic AMP level. More on the design: species or system Bos taurus. In a few lines:
(§2)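 PDE from beef heart or guinea pig lung assayed by earlier-described methods; protein measured by Lowry method. IC50 taken from a plot of percent inhibition vs log inhibitor concentration, as the concentration giving 50% reduction in reaction velocity relative to uninhibited controls.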

The nature of series [16]: Inhibition of guinea pig lung PDE assessed as cyclic AMP level. On the set-up: species or system Cavia porcellus. In a few lines:
as §2

Series [17] deals with Rattus norvegicus. The series is described as follows: Antiallergic activity in Sprague-Dawley CD rat passive anaphylaxis model assessed as hind paw edema volume at 3 mg/kg, ip relative to control. The conditions noted are these: route intraperitoneal. The format is functional. In short, it runs like this:
as §1

Series [18] deals with Rattus norvegicus. The experiment in a line: Antiallergic activity in Sprague-Dawley CD rat passive anaphylaxis model assessed as hind paw edema volume at 1 mg/kg, ip relative to control. The conditions noted are these: route intraperitoneal. The format is functional. In short, it runs like this: as §1
Series [19] concerns Rattus norvegicus. The series is described as follows: Antiallergic activity in Sprague-Dawley CD rat assessed as inhibition of passive anaphylaxis-induced hind paw edema at 3 mg/kg, ip relative to control. The format is functional. The conditions noted are these: Rattus norvegicus, Sprague-Dawley CD, ip, route intraperitoneal. In a few lines: as §1
For series [20], the system named is Rattus norvegicus. The series is described as follows: Antiallergic activity in Sprague-Dawley CD rat assessed as inhibition of passive anaphylaxis-induced hind paw edema at 1 mg/kg, ip relative to control. The settings on record: route intraperitoneal. The format is functional. In short, it runs like this: as §1
The test system of series [21] is Serum. The experiment in a line: Drug metabolism in serum of Sprague-Dawley CD rat passive anaphylaxis model at 0.23 mmol/kg, iv. The format is ADME, cell-free. In short, it runs like this: (§3)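 Rats given an iv bolus of 0.23 mmol/kg. Serum separated by centrifugation and stored frozen. Drug-derived material in serum quantified over time by UV measurement of 2-aminotropone. For 14C-labelled ester (label in ethyl group or oxalyl carbonyls), radioactivity counted in 0.2 mL serum after tissue-solubiliser digestion and scintillation fluid addition.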

Series [22] has as its system Serum. The experiment in a line: Drug metabolism in serum of Sprague-Dawley CD rat passive anaphylaxis model assessed as 2-[(Carboxycarbonyl)amino]-2,4,6-cycloheptatrien-l-one level at 0.23 mmol/kg, iv. The class given is ADME, cell-free. In a few lines: as §3
Series [23] deals with Serum. The series is described as follows: Drug metabolism in serum of Sprague-Dawley CD rat passive anaphylaxis model assessed as 2-aminotropone level at 0.23 mmol/kg, iv. The class given is ADME, cell-free. In short, it runs like this:
as §3

Series [24] relates to Blood. The series is described as follows: Drug metabolism in blood of Sprague-Dawley CD rat passive anaphylaxis model at 0.23 mmol/kg, iv. The format is ADME, tissue-based. In a few lines: as §3
The subject of series [25] is Rattus norvegicus. The experiment in a line: Drug metabolism in po dosed Sprague-Dawley CD rat passive anaphylaxis model assessed as 2-aminotropone level. The settings on record: in vivo. The class given is ADME, organism-based.
The species entered for series [26] is Cavia porcellus. The series is described as follows: Stimulation of guinea pig lung adenylate cyclase activity at 1 x 10^-4 M after 15 mins relative to control.
For series [27], the species on record is Cavia porcellus. The series is described as follows: Stimulation of guinea pig lung adenylate cyclase activity at 1 x 10^-5 M after 15 mins relative to control.
The mark [28] stands for this setting: Rattus norvegicus, Sprague-Dawley CD, ip.
[29] abbreviates: Rattus norvegicus, Sprague-Dawley CD, po.

The values below come from ChEMBL document CHEMBL3244005, “Troponoids. 3. Synthesis and antiallergy activity of N-troponyloxamic acid esters” (J Med Chem, 1979).

One may read the inhibition in vivo as the change of the read-out against control, counted positive when it falls. Broadly, the IC50 is the point on the concentration scale where inhibition reaches its midpoint.

As for `O=C([O-])C(=O)Nc1cccccc1=O.[K+]`, the “inhibition (INH)” value was determined as 75% in series [1]; 70% in [2]; 68% in series [3]; 53% in [4]; 31% in [13]; 35% in [14]. The Activity in [5] was 0.36 mL; in [6] it was 0.69 mL; in series [7], 0.69 mL; in series [8] it was 0.44 mL; in [9] it was 0.66 mL; in series [10], 0.61 mL. The inhibition in vivo at 5 mg/kg in [11] stood at 46%. Further, the inhibition in vivo at 2 mg/kg in [12] turned out to be 46%. In addition, the IC50 is 5.1 mM in [15] and 5 mM in series [16].

In the case of `CCOC(=O)C(=O)Nc1cccccc1=O`, the inhibition in vivo at 30 mg/kg in series [1] (setting [28]) is 84%; in series [4] (setting [29]), 79%. The inhibition in vivo at 10 mg/kg in [2] (setting [28]) was 80%; in [13] (setting [29]), 75%. In addition, the inhibition in vivo at 100 mg/kg in [3] (setting [29]) worked out at 91%. The Activity in series [5] turned out to be 0.22 mL; in [17] it was 0.41 mL; in [18], 0.95 mL; in series [8], 0.17 mL; in series [9], 0.24 mL; in [10], 0.47 mL. In addition, the values for the Activity in series [26] and in [27] were 7% and 0%, respectively. In addition, the figures for the inhibition in vivo at 3 mg/kg in [19] and in [14] (setting [29]) were 62% and 50%, respectively. In [20], the inhibition in vivo at 1 mg/kg came to 16%. The Drug metabolism result in series [21] is on record as “metabolite_detected”; in [22], “metabolite_detected”; in [23], “metabolite_notdetected”; in [24], “metabolite_detected”; in series [25] it was “metabolite_detected”. The IC50 stood at 1.51 mM in series [15] and 1.94 mM in [16].
